Compounds with a hit are over-represented: about 1.9% of the library has one in this group of screens.
proCasp3 act: activates human procaspase-3 | 330,000 compounds, 0.11% hits | recombinant procaspase-3 D3A, Ac-DEVD-pNA absorbance 405 nm | activation, % at 8.5 µM | AID 463141;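 active = activation above the mean of all tested compounds plus 3 SD, cut at about 21% in these data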;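 also: 0% = DMSO alone and 100% = DMSO wells spiked with extra 5 µM PC-3 D3A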
Target sequence (P42574 whole entry D9A/D28A/D175A): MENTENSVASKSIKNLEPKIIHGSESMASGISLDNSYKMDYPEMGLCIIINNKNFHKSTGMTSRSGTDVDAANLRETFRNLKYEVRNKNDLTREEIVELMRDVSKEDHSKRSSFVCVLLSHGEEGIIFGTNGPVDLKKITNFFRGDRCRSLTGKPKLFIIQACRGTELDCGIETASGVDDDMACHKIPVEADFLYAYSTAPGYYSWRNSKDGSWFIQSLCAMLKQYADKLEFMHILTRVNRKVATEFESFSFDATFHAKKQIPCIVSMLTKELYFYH
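assay system = Procaspase-3 D3A mutant | signal = absorbance at 405 nm, 0 and 120 min | times = 1 h preincubation plus 2 h reaction at 25 °C | repeats = single replicate | read-out = % activation between DMSO and enzyme-spiked controls | medium = Zinc-free HEPES saline buffer with Triton X-100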
proCasp7 act: activates human procaspase-7, counter-screen for procaspase-3 activators; P55210; recombinant procaspase-7, Ac-DEVD-pNA absorbance 405 nm; D23A/D198A/D206A triple mutant, cannot self-cleave; scale: DMSO 0, 5 µM enzyme 100; activation, % at 8.5 µM; 330,000 compounds, 0.093% hits; AID 463210;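 active = percent activation above the screen-wide mean plus 3 SD, cut at about 25% in these data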
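Material: Procaspase-7 triple mutant (PC-7 D3A) | Quantity: 2 µM procaspase-7 mutant as dispensed | Reagent: DEVD-pNA substrate | Times: 1 h preincubation, 2 h reaction | Technique: 405 nm absorbance of p-nitroaniline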
IDE inh: cellular human IDE inhibition | P14735 | HEK cells, FAbetaB cleavage, fluorescence polarization | inhibition, % at 5.59 µM | 320,000 compounds, 0.41% hits | AID 434962;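 active = percent inhibition above the average of all tested compounds plus 3 SD, set per screening campaign, cut at about 16% in these data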;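 also: IDE supplied by intact live HEK cells; FP after avidin binding of uncleaved biotin substrate so inhibition keeps polarization high; 0% = DMSO wells and 100% = 60 µM reference IDE inhibitor Ii1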
PHOSPHO1 block: PHOSPHO1 (human) inhibition; AID 1565; Q8TCT1; inhibition, % at 13.3 µM; 290,000 compounds, 1.1% hits; recombinant PHOSPHO1, absorbance phosphatase assay; in the data active = inhibition above about 60%
Target sequence (Q8TCT1 whole entry, looked up): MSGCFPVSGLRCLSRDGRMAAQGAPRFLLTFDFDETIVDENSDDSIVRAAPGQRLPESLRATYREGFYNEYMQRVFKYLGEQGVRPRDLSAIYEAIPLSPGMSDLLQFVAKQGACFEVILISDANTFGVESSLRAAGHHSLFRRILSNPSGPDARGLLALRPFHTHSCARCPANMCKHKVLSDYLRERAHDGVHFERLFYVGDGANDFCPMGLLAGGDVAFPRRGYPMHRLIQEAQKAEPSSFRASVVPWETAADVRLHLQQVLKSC
IDE cell activ: boosts human insulin-degrading enzyme activity in HEK cells | P14735 | FAbeta-B cleavage, fluorescence polarization; 0% vehicle, 100% cell-free pure enzyme wells | activation, % at 5.96 µM | 340,000 compounds, 0.073% hits;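 active = activation above the mean of all tested compounds plus 3 SD, set per screening campaign, cut at about 17% in these data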
UBC13 inh: inhibitors of human UBC13 polyubiquitin chain formation; TR-FRET; inhibition, % at 20 µM; 330,000 compounds, 0.47% hits; in the data active = inhibition above about 45%, passing the limit was not always enough; inconclusive = no clear call, values can overlap the other calls
PC3 D3A act: counter-screen for dual procaspase-3/7 activators: human procaspase-3 activation; shares compounds with proCasp7 act; recombinant PC-3 D3A, Ac-DEVD-pNA absorbance 405 nm; aspartates 9, 28, 175 changed to alanine; 100% = enzyme control; activation, % at 8.5 µM; 290 tested, under 10 active;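 active = mean percent activation across triplicates above a set limit taken from the earlier primary procaspase-3 screen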;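 also: 0% = DMSO wells and 100% = DMSO wells with 5 µM added PC-3 D3A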
Procasp7 act: confirmation of dual procaspase activators: human procaspase-7 activation; AID 493115; 290 tested, under 10 active; shares compounds with proCasp7 act; recombinant procaspase-7, Ac-DEVD-pNA absorbance 405 nm; D23A/D198A/D206A mutant that cannot self-cleave; activation, % at 8.5 µM;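 active = mean activation above a set limit carried over from the earlier primary screen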;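 also: 0% = DMSO only and 100% = DMSO with added 5 µM PC-7 enzyme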
An asterisk follows results filed as active.

`Cc1cc(O)c(/C=N/Nc2ccc(F)cc2)c(=O)o1` gave proCasp3 act -4, proCasp7 act -1, IDE inh 6, PHOSPHO1 block -100 and UBC13 inh -2.
Screening CCOC(=O)c1ccc2nc(NC(=O)c3ccco3)sc2c1 returned proCasp3 act 24*, proCasp7 act 30*, IDE inh -4, PHOSPHO1 block -6, IDE cell activ 3, UBC13 inh 0, PC3 D3A act -29 and Procasp7 act -36.
For C/C(Cl)=C\Cn1c(O)c(N=NC(N)=S)c2cc(Br)ccc21 the results were proCasp3 act -6, proCasp7 act -24, IDE inh 5, PHOSPHO1 block 10, IDE cell activ -3 and UBC13 inh -7.
CC1CC(C)(C)CC2(C1)NC(=O)N(CC(=O)N1CCN(Cc3ccc(C#N)cc3)CC1)C2=O (stereo unspecified) was read as IDE cell activ 4 and UBC13 inh -2.
Screening Nc1c(C(=O)c2ccc(Cl)cc2)oc2ccccc12 returned proCasp3 act -2, proCasp7 act 6, IDE inh 4, PHOSPHO1 block 6, IDE cell activ 4 and UBC13 inh 0.
For COc1ccc(Nc2ncc(C(=O)N3CCN(c4ccc(F)cc4)CC3)c3ccccc23)cc1 the results were proCasp3 act 13, proCasp7 act 27*, IDE inh 6, PHOSPHO1 block 8, IDE cell activ 4, UBC13 inh -7, PC3 D3A act 8 and Procasp7 act 0.
For CCCn1c(=O)n(C)c(=O)c2c(SCC(=O)Nc3cc(C)on3)nc(C(C)(C)C)nc21 the results were proCasp3 act 5, proCasp7 act 0, IDE inh 0, IDE cell activ -2 and UBC13 inh 8.
CCOc1ccc(C(c2nnnn2C(C)(C)C)N2CCN(C(=O)c3ccco3)CC2)cc1 (stereo unspecified) was read as proCasp3 act 7, proCasp7 act 11, IDE inh -19, PHOSPHO1 block -120, IDE cell activ -1 and UBC13 inh -2.
For Cc1ccc(CNC(=O)CN(c2ccc(C)cc2)S(=O)(=O)c2c(C)nn(C)c2C)cc1 the results were proCasp3 act -7, proCasp7 act 5, IDE inh 4, PHOSPHO1 block 15, IDE cell activ 5 and UBC13 inh -4.
Screening Cc1ccc2nc(-c3ccccc3)cc(C(=O)NCC(c3ccco3)N(C)C)c2c1 (stereo unspecified) returned proCasp3 act -3, proCasp7 act 6, IDE inh 1, IDE cell activ 1 and UBC13 inh 6.
Cc1cc(C)c(C#N)c(OCC(=O)c2ccc(Br)cc2)n1 was read as proCasp3 act 4, proCasp7 act 46*, IDE inh 7, PHOSPHO1 block -10, IDE cell activ 5, UBC13 inh 2, PC3 D3A act -5 and Procasp7 act -3.
Screening Cc1c(Cc2ccccc2)c(=O)oc2cc(O)cc(O)c12 returned proCasp3 act 21, proCasp7 act 26*, IDE inh -9, PHOSPHO1 block 25, IDE cell activ 4, UBC13 inh inconclusive, PC3 D3A act -28 and Procasp7 act -34.
COc1ccc(C(C(=O)NCc2ccccc2)N(C(=O)c2snc(C(N)=O)c2N)c2ccccc2OC)cc1 (stereo unspecified) was read as proCasp3 act -23, proCasp7 act 29*, IDE inh 1, PHOSPHO1 block 36, IDE cell activ -2, UBC13 inh 16, PC3 D3A act -31 and Procasp7 act -35.
Screening O=C(COc1ccccc1)NCc1nnc2c3ccccc3c(-c3ccccc3)nn12 returned proCasp3 act 0, proCasp7 act 3, IDE inh 5, PHOSPHO1 block -14, IDE cell activ 2 and UBC13 inh -8.
`O=C(Cn1c2ccccc2c(=O)c2ccccc21)Nc1cccc(F)c1` gave proCasp3 act 50*, proCasp7 act 93*, IDE inh 2, PHOSPHO1 block -2, IDE cell activ 1, UBC13 inh 4, PC3 D3A act -28 and Procasp7 act -38.
Screening Nc1c(S(=O)(=O)c2cccs2)c2nc3ccccc3nc2n1Cc1ccccc1 returned proCasp3 act 44*, proCasp7 act 55*, IDE inh 6, PHOSPHO1 block 0, IDE cell activ 6, UBC13 inh 7, PC3 D3A act -29 and Procasp7 act -36.
Screening O=C1C(Cl)=C(NCCc2ccccc2)C(=O)N1CCc1ccccc1 returned proCasp3 act 4, proCasp7 act 33*, IDE inh -1, PHOSPHO1 block 15, IDE cell activ 4, UBC13 inh -4, PC3 D3A act -12 and Procasp7 act -6.
For Cc1cc(-c2nc3cccnc3s2)ccc1NS(=O)(=O)c1cccs1 the results were proCasp3 act 17, proCasp7 act 26*, IDE inh -6, PHOSPHO1 block 32, IDE cell activ 1, UBC13 inh 5, PC3 D3A act -28 and Procasp7 act -34.
S=c1[nH]nc(-c2cccc(Cl)c2)n1/N=C/c1ccc(-c2ccccc2Br)o1 was read as proCasp3 act 0, proCasp7 act -1, IDE inh -5, PHOSPHO1 block 3, IDE cell activ 0 and UBC13 inh -22.
For CC(Oc1ccccc1F)C(=O)NNC(=O)CCNC(=O)c1ccccc1Cl (stereo unspecified) the results were proCasp3 act -6, proCasp7 act 6, IDE inh 7, PHOSPHO1 block 10, IDE cell activ -2 and UBC13 inh 2.
For COc1ccc(C2CC(=O)N3CN(Cc4ccco4)CSC3=C2C#N)cc1 (stereo unspecified) the results were proCasp3 act -7, proCasp7 act -16, IDE inh 2, PHOSPHO1 block 58, IDE cell activ -9 and UBC13 inh -1.
CN(CCCNC(=O)Cn1c(=O)c2cccn2c2ccccc21)Cc1ccccc1 was read as proCasp3 act 5, proCasp7 act 0, IDE inh 3, PHOSPHO1 block 21, IDE cell activ 3 and UBC13 inh 1.
O=C(NNC(=O)c1cc2cc3ccccc3nc2s1)c1cccc(C(F)(F)F)c1 was read as proCasp3 act 0, proCasp7 act 26*, IDE inh 6, PHOSPHO1 block -26, IDE cell activ 2, UBC13 inh -17, PC3 D3A act -23 and Procasp7 act -19.
